Measurements pooled from the literature.
Target: Hormonally up-regulated neu tumor-associated kinase (HUNK, Homo sapiens, UniProt P57058)
Sequence (P57058 1-714, as in one of the studies): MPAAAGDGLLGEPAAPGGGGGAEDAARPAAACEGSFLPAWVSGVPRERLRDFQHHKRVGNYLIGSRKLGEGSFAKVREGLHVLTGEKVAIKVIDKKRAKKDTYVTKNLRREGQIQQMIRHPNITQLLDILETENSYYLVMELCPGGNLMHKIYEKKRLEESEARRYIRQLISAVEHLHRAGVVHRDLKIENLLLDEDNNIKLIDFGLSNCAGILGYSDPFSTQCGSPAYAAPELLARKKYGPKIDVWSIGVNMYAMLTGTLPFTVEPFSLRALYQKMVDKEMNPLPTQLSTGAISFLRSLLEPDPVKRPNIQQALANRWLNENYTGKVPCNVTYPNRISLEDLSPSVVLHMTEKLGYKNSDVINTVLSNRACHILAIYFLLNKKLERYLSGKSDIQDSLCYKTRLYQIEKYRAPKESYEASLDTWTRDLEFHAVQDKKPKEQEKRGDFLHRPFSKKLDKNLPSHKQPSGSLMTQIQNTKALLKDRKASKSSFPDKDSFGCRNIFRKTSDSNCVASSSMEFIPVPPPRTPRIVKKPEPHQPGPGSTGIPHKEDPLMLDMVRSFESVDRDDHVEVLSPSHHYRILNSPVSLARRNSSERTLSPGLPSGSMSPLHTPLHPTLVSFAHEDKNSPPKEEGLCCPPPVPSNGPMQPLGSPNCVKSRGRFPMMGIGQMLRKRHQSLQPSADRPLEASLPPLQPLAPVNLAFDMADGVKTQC

CCN1CCN(Cc2ccc(C(=O)Nc3ccc(C)c(Oc4ccc5c(c4)CC(=O)N5)c3)cc2C(F)(F)F)CC1  remaining binding (binding, competition with immobilised ligand; 1 µM): 100%
C[C@@H](c1ccc(-n2cnc3c(N)ncnc32)cc1)N1CCc2nn(C)c(Cc3ccccc3)c2C1=O  remaining binding (binding, competition with immobilised ligand; 0.1 µM): 79%
CSc1cccnc1N1CCN(Cc2nc3ccccc3[nH]2)CC1  remaining binding (cell-free assay, competition with immobilised ligand; 1 µM): 100%
FC(F)(F)Oc1cccc(-c2cnc3ccc(-c4ccncc4)nn23)c1  remaining binding (cell-free assay, competition with immobilised ligand; 5 µM): 96%
O=C(NCCCN1CCOCC1)c1ccc(Nc2nccc(-c3cc4ccccc4s3)n2)cc1  remaining binding (binding, competition with immobilised ligand; 1 µM): 100%
Cc1cnn2ncc(-c3ccnc(N(C)C)n3)c2c1  remaining binding (binding; 1 µM): 100%
CCCOc1ccc([C@@H]2[C@@H](C(=O)O)[C@H](c3ccc4c(c3)OCO4)CN2CC(=O)Nc2c(CC)cccc2CC)cc1  remaining binding (cell-free assay, competition with immobilised ligand; 1 µM): 70%
O=C(c1ccc(Nc2nccc(-c3cc4ccccc4s3)n2)cc1)N1CCC(N2CCCC2)CC1  remaining binding (binding, competition with immobilised ligand; 1 µM): 100%
CN(C)c1nccc(-c2cnn3ncccc23)n1  remaining binding (binding; 1 µM): 100%
O=C(NCC1CCOCC1)c1n[nH]cc1NC(=O)c1c(F)cccc1F  remaining binding (binding, competition with immobilised ligand; 1 µM): 100%
O=C(O)c1cc(-c2ccc(C3CCNCC3)cc2)c2ccc(-c3ccc(C(F)(F)F)cc3)cc2c1  remaining binding (cell-free assay, competition with immobilised ligand; 1 µM): 100%
N[C@H]1CCN(c2nccc(-c3cnn4ncccc34)n2)C1  remaining binding (binding; 1 µM): 82%
CC1=C(C#N)[C@@H](c2ccc3[nH]nc(C)c3c2)C(C#N)=C(c2ccc(Cl)cc2)N1  remaining binding (cell-free assay, competition with immobilised ligand; 1 µM): 81.4%
O=C(c1ccc(Nc2ncc(Cl)c(-c3ccc(Cl)s3)n2)cc1)N1CCC(N2CCCC2)CC1  remaining binding (binding, competition with immobilised ligand; 1 µM): 100%
CN(C)c1nccc(-c2cnc3ncccn23)n1  remaining binding (binding; 1 µM): 83%
O=C(NC[C@@H]1[C@H]2CN(C(=O)OCc3cc(C(F)(F)F)cc(C(F)(F)F)c3)C[C@@H]12)c1ccc2[nH]nnc2c1  remaining binding (cell-free assay, competition with immobilised ligand; 1 µM): 100%
c1cncc(-c2cccc(Nc3nccc(NC4CCCCC4)n3)c2)c1  remaining binding (binding, competition with immobilised ligand; 10 µM): 100%
CNC(=O)[C@@H]1CC[C@@H](n2c(-c3ccc4cnccc4c3)nc3ccc(C(=O)NCc4cccc(C(N)=O)c4)cc32)C1  remaining binding (binding, competition with immobilised ligand; 1 µM): 100%
CN([C@@H]1CCc2c(CC(=O)O)c3ccccc3n2C1)S(=O)(=O)c1ccc(F)cc1  remaining binding (cell-free assay, competition with immobilised ligand; 1 µM): 99%
C[C@@H]1CCN(c2nccc(-c3cnn4ncccc34)n2)C1  remaining binding (binding; 1 µM): 100%
COc1cc(-c2cn(C3CCc4ccccc4N(CC(F)(F)F)C3=O)nn2)ccc1-n1ccc(C)n1 (stereo not shown)  remaining binding (cell-free assay, competition with immobilised ligand; 1 µM): 100%
c1cnn2ncc(-c3ccnc(N4CCC45COC5)n3)c2c1  remaining binding (binding; 1 µM): 92%
